Measurements reported in ChEMBL document CHEMBL1148752, “Dopamine/serotonin receptor ligands. 16.(1) Expanding dibenz[d,g]azecines to 11- and 12-membered homologues. Interaction with dopamine D(1)-D(5) receptors” (J Med Chem, 2007).
pKi: −log10 of the molar value.

How the values were obtained:
D(1B) dopamine receptor = D(1B) dopamine receptor (Homo sapiens, UniProt P21918); assay: Displacement of [3H]SCH 23390 from human dopamine D5 receptor expressed in HEK293 cells; format: cell-based
D(1A) dopamine receptor = D(1A) dopamine receptor (Homo sapiens, UniProt P21728); assay: Displacement of [3H]SCH 23390 from human dopamine D1 receptor
D(1A) dopamine receptor, sequence (P21728 whole entry): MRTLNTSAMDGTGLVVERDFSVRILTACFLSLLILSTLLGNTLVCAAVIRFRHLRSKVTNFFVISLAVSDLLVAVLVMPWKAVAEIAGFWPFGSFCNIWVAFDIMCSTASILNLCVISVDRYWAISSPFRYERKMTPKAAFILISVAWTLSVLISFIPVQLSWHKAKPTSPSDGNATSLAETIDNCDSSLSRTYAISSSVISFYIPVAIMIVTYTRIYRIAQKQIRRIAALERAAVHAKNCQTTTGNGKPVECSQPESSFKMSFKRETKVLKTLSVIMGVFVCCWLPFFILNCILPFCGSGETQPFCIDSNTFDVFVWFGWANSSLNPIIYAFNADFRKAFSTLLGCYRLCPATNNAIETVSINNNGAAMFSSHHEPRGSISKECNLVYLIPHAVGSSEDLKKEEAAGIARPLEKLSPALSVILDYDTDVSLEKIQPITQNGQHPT
Summary of the method: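 Competition binding at cloned human receptors of the D1 family with [3H]SCH 23390 as radioligand; test ligand displacement expressed as Ki.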

D(3) dopamine receptor = D(3) dopamine receptor (Homo sapiens, UniProt P35462); assay: Displacement of [3H]spiperone from human dopamine D3 receptor expressed in CHO cells; format: cell-based
D(3) dopamine receptor, sequence (P35462 whole entry): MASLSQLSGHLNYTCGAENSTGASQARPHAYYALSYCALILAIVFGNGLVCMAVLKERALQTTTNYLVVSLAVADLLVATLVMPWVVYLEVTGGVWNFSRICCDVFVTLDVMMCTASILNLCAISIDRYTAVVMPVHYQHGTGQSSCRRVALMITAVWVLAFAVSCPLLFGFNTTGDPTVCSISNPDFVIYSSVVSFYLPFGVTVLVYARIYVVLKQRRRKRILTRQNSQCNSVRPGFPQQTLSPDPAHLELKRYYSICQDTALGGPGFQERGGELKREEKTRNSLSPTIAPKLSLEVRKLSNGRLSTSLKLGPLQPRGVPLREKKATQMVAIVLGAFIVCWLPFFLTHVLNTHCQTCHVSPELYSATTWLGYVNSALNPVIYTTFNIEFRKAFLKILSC
Summary of the method: (§1)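 Competition binding at cloned human receptors of the D2 family with [3H]spiperone as radioligand; test ligand displacement expressed as Ki.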

D(4) dopamine receptor = biological target: T1, D(4) dopamine receptor (Homo sapiens, UniProt P21917); assay: Displacement of [3H]spiperone from human dopamine D4.4 receptor expressed in CHO cells; format: cell-based; summary of the method: as §1
T1 sequence (P21917 whole entry): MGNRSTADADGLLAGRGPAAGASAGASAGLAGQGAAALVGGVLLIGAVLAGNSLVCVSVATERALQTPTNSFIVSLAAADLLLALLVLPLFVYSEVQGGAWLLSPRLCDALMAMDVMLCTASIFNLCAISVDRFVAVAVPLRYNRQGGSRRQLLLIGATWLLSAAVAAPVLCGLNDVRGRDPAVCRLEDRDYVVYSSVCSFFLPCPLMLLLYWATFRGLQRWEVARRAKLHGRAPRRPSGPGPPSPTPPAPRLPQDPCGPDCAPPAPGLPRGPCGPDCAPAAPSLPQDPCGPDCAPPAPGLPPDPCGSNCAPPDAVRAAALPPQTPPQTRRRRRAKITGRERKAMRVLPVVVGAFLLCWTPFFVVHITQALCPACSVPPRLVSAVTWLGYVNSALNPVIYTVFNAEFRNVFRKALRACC

D(2) dopamine receptor = D(2) dopamine receptor (Homo sapiens, UniProt P14416); assay: Displacement of [3H]spiperone from human dopamine D2L receptor expressed in HEK293 cells; format: cell-based; summary of the method: as §1
D(2) dopamine receptor, sequence (P14416 whole entry): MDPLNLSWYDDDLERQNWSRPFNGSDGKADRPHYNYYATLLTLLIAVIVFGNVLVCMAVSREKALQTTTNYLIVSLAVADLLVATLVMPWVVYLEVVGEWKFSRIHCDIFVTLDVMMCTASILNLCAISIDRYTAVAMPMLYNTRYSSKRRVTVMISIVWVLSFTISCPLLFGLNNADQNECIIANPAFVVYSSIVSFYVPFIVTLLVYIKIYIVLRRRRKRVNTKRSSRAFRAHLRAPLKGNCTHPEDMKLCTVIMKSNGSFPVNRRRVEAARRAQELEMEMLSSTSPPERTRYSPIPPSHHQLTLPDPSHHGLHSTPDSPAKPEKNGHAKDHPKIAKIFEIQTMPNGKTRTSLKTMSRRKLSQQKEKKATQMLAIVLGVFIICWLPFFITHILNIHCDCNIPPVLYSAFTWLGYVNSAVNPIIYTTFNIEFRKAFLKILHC

D(1B) dopamine receptor, sequence (P21918 whole entry): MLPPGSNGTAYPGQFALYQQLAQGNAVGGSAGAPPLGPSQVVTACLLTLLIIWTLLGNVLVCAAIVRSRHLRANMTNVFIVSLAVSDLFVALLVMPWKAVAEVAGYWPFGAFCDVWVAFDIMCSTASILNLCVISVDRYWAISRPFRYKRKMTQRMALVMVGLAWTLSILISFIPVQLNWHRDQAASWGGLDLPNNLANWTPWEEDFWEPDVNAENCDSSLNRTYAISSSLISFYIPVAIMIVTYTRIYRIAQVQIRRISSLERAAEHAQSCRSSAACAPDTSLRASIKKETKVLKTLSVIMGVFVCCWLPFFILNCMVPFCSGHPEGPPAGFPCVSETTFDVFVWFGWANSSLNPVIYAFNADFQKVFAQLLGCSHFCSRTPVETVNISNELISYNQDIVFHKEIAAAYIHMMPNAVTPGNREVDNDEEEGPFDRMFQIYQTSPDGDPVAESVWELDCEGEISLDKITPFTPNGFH

SMILES | pKi (D(1B) dopamine receptor) | pKi (D(1A) dopamine receptor) | pKi (D(3) dopamine receptor) | pKi (D(4) dopamine receptor) | pKi (D(2) dopamine receptor)
COc1cc2c(cc1Cl)CCN1CCCc3ccccc3C21 (stereo unspecified) | < 5.00 | < 5.00 | < 5.00 | < 5.00 | < 5.00
COc1ccc2c(c1)CCCN(C)CCc1ccccc1C2 | 7.26 | 7.53 | 5.50 | 5.96 | 7.60
CN1CCCc2ccccc2Cc2ccc(O)cc2CCC1 | 7.02 | 7.08 | 5.40 | 6.37 | 6.42
CN1CCCc2ccccc2Cc2ccc(O)cc2CC1 | 8.01 | 8.49 | 7.00 | 7.22 | 7.13
COc1ccc(CCN2CCCc3ccccc3C2)cc1Cl | < 5.00 | < 5.00 | < 5.00 | < 5.00 | < 5.00
Oc1ccc2c(c1)CCCNCCc1ccccc1C2 | 6.50 | 6.54 | 5.16 | 5.37 | 6.07
COc1ccc2c(c1)CCCN1CCCc3ccccc3C21 (stereo unspecified) | < 5.00 | < 5.00 | < 5.00 | < 5.00 | < 5.00
CN1CCCc2cc(O)ccc2Cc2ccccc2CC1 | 7.77 | 7.86 | 5.21 | 5.65 | 6.29
CN1CCCc2ccccc2Cc2cc(O)ccc2CC1 | 7.16 | 7.15 | 6.11 | 5.43 | 7.20
COc1cc2c(cc1OC)Cc1ccccc1CCCN(C)CC2 | 6.29 | 6.24 | 4.83 | 5.30 | 5.99
COc1ccc2c(c1)CCN(C)CCCc1ccccc1C2 | 8.34 | 7.73 | 6.29 | 6.57 | 7.06
COc1ccc2c(c1)CCN(C)CCc1ccccc1C2 | 7.27 | – | – | – | –
COc1ccc2c(c1)Cc1ccccc1CCCN(C)CC2 | 7.12 | 6.86 | 4.62 | 5.56 | 5.86
COc1ccc2c(c1)CCCN(C)CCCc1ccccc1C2 | 7.28 | 7.63 | 5.87 | 5.54 | 6.76
